Measured values reported in PMC12749109 (Nature Communications, 2025).

Key:
Caco2 cells = assay: RT-qPCR cytokine expression, Caco2 cell inflammation model with GALR antagonists; format: cell-based, human; conditions: Caco-2 inflammation model, IL-1β + TNF-α
DSS-induced colitis [1] = assay: DSS-induced colitis with M871 or SNAP37889 ± cGAL53, overall; format: in vivo; conditions: mouse, 3% DSS; antagonist 10 nmol/mouse + cGAL53 3 μM
Summary of the method: (§1)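 Male C57BL/6 mice (20 ± 2 g, 7–8 weeks) received 3% DSS with daily i.p. test peptide (3 μM). A GALR2 or GALR3 antagonist (10 nmol/mouse, in 10% DMSO/40% PEG 300/30% Tween-20/20% saline) was given 30 min before each peptide dose. Controls followed the standard DSS protocol.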

DSS-induced colitis [2] = assay: DSS-induced colitis with M871 or SNAP37889 ± cGAL29, overall; format: in vivo; conditions: mouse
Summary of the method: as §1

## O=C1C(=Nc2cccc(C(F)(F)F)c2)c2ccccc2N1c1ccccc1 [SNAP37889]
Caco2 cells
  block of anti-inflammatory effect of cGAL53 by antagonist: not by SNAP37889
DSS-induced colitis [1]
  effect of antagonist on ability of cGAL53 to alleviate colitis: cGAL53 was still effective in treating colitis symptoms in mice
DSS-induced colitis [2]
  effect of antagonist on therapeutic efficacy of cGAL29: exerted inhibitory effects on the therapeutic efficacy of cGAL29
